From ChEMBL document CHEMBL1130393, “Antitumor agents. 178. Synthesis and biological evaluation of substituted 2-aryl-1,8-naphthyridin-4(1H)-ones as antitumor agents that inhibit tubulin polymerization” (J Med Chem, 1997)

How the values were obtained:
[1] = tested on: Panel breast (Carcinoma cell lines); assay: log molar concentration required to cause total growth inhibition of breast tumor cell lines; type: functional; settings: Homo sapiens, read-out: Log TGI (converted)
Method in brief: (§1)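 TGI from the NCI 60 human tumor cell line in vitro screen: log of the molar drug concentration causing total growth inhibition, reported for the named cell panel.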

[2] = tested on: Panel CNS (Carcinoma cell lines); assay: log molar concentration required to cause total growth inhibition of CNS cancer cell lines; type: functional; settings: Homo sapiens, read-out: Log TGI (converted); method in brief: as §1
[3] = tested on: Panel colon (Carcinoma cell lines); assay: log molar concentration required to cause total growth inhibition of colon tumor cell lines; type: functional; settings: Homo sapiens, read-out: Log TGI (converted); method in brief: as §1
HL-60 = assay: In vitro antitumor activity against HL-60(TB) tumor cell lines; type: functional; settings: Homo sapiens
Tumor Cell line [4] = assay: In vitro antitumor activity against NCI 's human tumor cell lines; type: functional; settings: read-out: Average log GI50 (converted)
Method in brief: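 NCI in vitro screen of 60 human tumor cell lines. […] The value is calculated from all cell lines tested.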

Leukemic tumor cell line = assay: log molar concentration required to cause total growth inhibition of leukemic tumor cell lines; type: functional; settings: Homo sapiens, read-out: Log TGI (converted); method in brief: as §1
MDA-N = assay: In vitro antitumor activity against MDA-N tumor cell lines; type: functional; settings: Homo sapiens
Melanoma tumor cell line = assay: log molar concentration required to cause total growth inhibition of melanomic tumor cell lines; type: functional; settings: Homo sapiens, read-out: Log TGI (converted); method in brief: as §1
NCI-H460 = assay: In vitro antitumor activity against NCI-H460 tumor cell lines; type: functional; settings: Homo sapiens
OVCAR-3 = assay: In vitro antitumor activity against OVCAR-3 tumor cell lines; type: functional; settings: Homo sapiens
NSCLC = assay: log molar concentration required to cause total growth inhibition of non-small cell lung tumor cell lines; type: functional; settings: Homo sapiens, read-out: Log TGI (converted); method in brief: as §1
PC-3 = assay: In vitro antitumor activity against PC-3 tumor cell lines; type: functional; settings: Homo sapiens
[5] = tested on: Panel prostate (Carcinoma cell lines); assay: log molar concentration required to cause total growth inhibition of prostate tumor cell lines; type: functional; settings: Homo sapiens, read-out: Log TGI (converted); method in brief: as §1
[6] = tested on: Panel renal (Carcinoma cell lines); assay: log molar concentration required to cause total growth inhibition of renal tumor cell lines; type: functional; settings: Homo sapiens, read-out: Log TGI (converted); method in brief: as §1
SF-295 = assay: In vitro antitumor activity against SF-295 tumor cell lines; type: functional; settings: Homo sapiens
SK-MEL-5 = assay: In vitro antitumor activity against SK-MEL-5 tumor cell lines; type: functional; settings: Homo sapiens
U-251 = assay: In vitro antitumor activity against U-251 tumor cell lines; type: functional; settings: Homo sapiens
Tubulin = Tubulin (Bos taurus, UniProt Q6B856+Q862L2+Q862F3); assay: Inhibition of tubulin polymerization; type: functional
Tubulin (Bos taurus) = Tubulin (Bos taurus) (UniProt Q6B856+Q862L2+Q862F3); assay: Inhibition of radiolabeled colchicine binding to tubulin; type: protein assay; parameters: concentration or dose not given beside the values; settings: concentration not given here
Method in brief: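 Measured by DEAE-cellulose filter binding. The 0.1 mL mixture held bovine brain tubulin 1.0 µM, 1.0 M monosodium glutamate (pH 6.6), 1 mM MgCl2, 0.1 mM GTP, 5.0 µM [3H]colchicine, 5% DMSO and inhibitor at 5.0 µM. It was incubated 20 min at 37 °C, filtered through two DEAE-cellulose papers, washed with water and counted by liquid scintillation.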

HCT-116 = assay: In vitro antitumor activity against HCT116 tumor cell lines; type: functional; settings: Homo sapiens
MDA-MB-435 = assay: In vitro antitumor activity against MDA-MB-435 NCI 's human tumor cell lines; type: functional
CAKI-1 = assay: In vitro antitumor activity against CAKI-1 tumor cell lines; type: functional; settings: Homo sapiens
Tumor Cell line [7] = assay: log molar concentration required to cause total growth inhibition of NCI 's human tumor cell lines; type: functional; settings: read-out: Log TGI (converted)
Method in brief: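 NCI 60 human tumor cell line in vitro screen. TGI is the log molar concentration giving total growth inhibition, calculated from all cell lines tested.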

[8] = tested on: Panel ovarian (Carcinoma cell lines); assay: log molar concentration required to cause total growth inhibition of ovarian tumor cell lines; type: functional; settings: Homo sapiens, read-out: Log TGI (converted); method in brief: as §1

Row | SMILES | GI50 (HL-60) | GI50 (Tumor Cell line [4]) | GI50 (MDA-N) | GI50 (NCI-H460) | GI50 (OVCAR-3) | GI50 (PC-3) | GI50 (SF-295) | GI50 (SK-MEL-5) | GI50 (U-251) | IC50 (Tubulin) | inhibition (Tubulin (Bos taurus)) | GI50 (HCT-116) | GI50 (MDA-MB-435) | GI50 (CAKI-1) | other results
1 | Cc1cc(C)c2c(O)cc(-c3cccc(Cl)c3)nc2n1 | 74.1 nM | 347 nM | 19.1 nM | 224 nM | 170 nM | 27.5 nM | 47.9 nM | 117 nM | 295 nM | 770 nM | 22% | 170 nM | 13.2 nM | 204 nM | TGI [1]: 1230 nM; TGI [2]: 5010 nM; TGI [3]: 28800 nM; TGI (Leukemic tumor cell line): 81300 nM; TGI (Melanoma tumor cell line): 72400 nM; TGI (NSCLC): > 100000 nM; TGI [5]: 3090 nM; TGI [6]: 58900 nM; TGI (Tumor Cell line [7]): 26300 nM; TGI [8]: 30200 nM
2 | Cc1cc(C)c2c(O)cc(-c3cccc4ccccc34)nc2n1 | 245 nM | 1050 nM | 234 nM | 631 nM | 347 nM | 759 nM | 589 nM | 468 nM | 372 nM | 780 nM | 15% | 380 nM | 191 nM | 9550 nM | –
3 | Oc1cc(-c2ccc3ccccc3c2)nc2ncc(Cl)cc12 | 1780 nM | 5750 nM | 1550 nM | 4070 nM | 2630 nM | 3090 nM | 5500 nM | 2950 nM | 4790 nM | 2500 nM | – | 3980 nM | 851 nM | 7590 nM | –
4 | Cc1ccnc2nc(-c3ccc4ccccc4c3)cc(O)c12 | 204 nM | 1200 nM | 204 nM | 1050 nM | 1290 nM | 1380 nM | 1480 nM | 437 nM | 646 nM | 1800 nM | – | 427 nM | 204 nM | 2400 nM | –
5 | Cc1cccc(-c2cc(O)c3cc(C)cnc3n2)c1 | 174 nM | 646 nM | < 10 nM | 389 nM | 251 nM | 309 nM | 417 nM | 288 nM | 170 nM | 1500 nM | – | 407 nM | < 10 nM | 437 nM | –
